The nature of the series: Toxicity liver stage against HepG2, at 10uM. The class given is cell-based. Details: test concentration 10 uM, cell line HepG2-A16-CD81EGFP. Conditions: human, HepG2-A16-CD81EGFP cells; read-out: INHIBITION
Put shortly:
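Uninfected HepG2-A16-CD81EGFP cells, 3 × 10^3 per well, 1536-well, plated on prespotted compound at 10 μM final, parasite-free screening media added to match infected plates; puromycin 10 μM positive, DMSO 0.5% negative; run in parallel with 48 h PbLuc assay at 37 °C, 5% CO2; viability by CellTiter-Glo luminescence, normalized to controls.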

`Cc1cc(CN(C)C(=O)NCc2ccnc(OC3CCCC3)c2)no1`: the cytotoxicity at 10 µM came out at 9.52%.
For `c1[nH]c(CC2CCCC2)nc1CN1CCCC2(CCOC2)C1` (stereo not drawn), the cytotoxicity at 10 µM was -9.12%.
With `CCc1nc(C)c(C(=O)NCCNC(=O)Cc2cccc(F)c2)s1`, the cytotoxicity at 10 µM is 1.98%.
The figure for `CC(C)CCn1[nH]c(CNc2ccccc2)nc1=O` is 1.62%; for `Cn1ccnc1CNC(=O)Nc1ccc(OC2CCC2)c(F)c1` it is -4.92%.
As for `CC(C)NC(=O)c1cnc(Sc2nccn2C)c(Cl)c1`, the cytotoxicity at 10 µM is -41.4%.
The figure for `Cc1cnn(CC2CCCCN2C(=O)Cc2c(C)noc2C)c1` (stereo not drawn) is -0.807%; for `O=C(c1cccs1)N1CCCC2(COCCN(c3cccnc3)C2)C1` (stereo not drawn) it is -70.3%.
As to `CCC(=O)Nc1ccc(C(C)NC(=O)COCCOC)cc1` (stereo not drawn), the cytotoxicity at 10 µM was -7.71%.
The figure for `CC(CNC(=O)N1CCNC(=O)CC1)Cc1cccs1` (stereo not drawn) is -5.62%.
`Cn1nc2c(cc1=O)CN(CC1CCCCO1)CC2` (stereo not drawn): the cytotoxicity at 10 µM came out at 2.58%.
The figure for `CN(Cc1nccs1)c1nccc(N2CCN[C@H]3CS(=O)(=O)C[C@H]32)n1` is -5%.
On to `CNC(=O)CN(C)c1cncc(OCC(C)C)n1`, for which the cytotoxicity at 10 µM stood at 0.137%.
As for `Cc1noc(C)c1CNC(=O)N1CCN(CC2CC2)CC1`, the cytotoxicity at 10 µM is -6.48%.
Take `COC(=O)C(CO)NC(=O)c1cn(Cc2ccccc2F)nn1` (stereo not drawn): the cytotoxicity at 10 µM is -1.14%.
As for `O=C(c1ccc(-n2cc(Br)cn2)cc1)N1CCN(c2cnccn2)CC1`, the cytotoxicity at 10 µM came to 1.52%.
On to `Cc1c(Br)cnn1CC(=O)Nc1ccon1`, for which the cytotoxicity at 10 µM was found to be 10.8%.
For the compound `CN(Cc1ccco1)[C@@H]1CN(Cc2cnn(C)c2)[C@@H]2CCCO[C@H]12`, the cytotoxicity at 10 µM was -75.8%.
For the compound `CCOC(=O)NCCC(=O)NC(C)(C)c1ccc2c(c1)OCCO2`, the cytotoxicity at 10 µM was -0.418%.
For `CCN(C)c1ncnc2c1CCN(C(=O)N1CCOCC1)CC2`, the cytotoxicity at 10 µM was found to be 0.223%.
As to `CN(C)[C@@H]1CN(Cc2ccccn2)C[C@H]1c1cn(C)c2ccccc12`, the cytotoxicity at 10 µM is -0.73%.
As to `Cc1cnn(C2CN(CC(=O)N(C)Cc3ccc(C)o3)C2)c1`, the cytotoxicity at 10 µM was -15.9%.
`CCc1nc(C2CCCN2C(=O)c2cnc[nH]2)no1` (stereo not drawn): the cytotoxicity at 10 µM was -13.6%.
For `COCCN1CCCC(O)(CN2CCN(Cc3ccncc3)CC2)C1=O` (stereo not drawn), the cytotoxicity at 10 µM is -8.24%.
Take `CC(C)c1cc(C(=O)N(Cc2ccncc2)CC2CCCO2)no1` (stereo not drawn): the cytotoxicity at 10 µM is 15.6%.
In the case of `Cc1noc(C(C)N2CCN(CCN3CCCC3=O)CC2)n1` (stereo not drawn), the cytotoxicity at 10 µM is -13.4%.
Next, `CC(C)C(C)NC(=O)Nc1ccc(CS(C)(=O)=O)cc1` (stereo not drawn): -8.49%.
Take `COc1c(C)cnc(CN2CCCC2c2noc(C3CC3)n2)c1C` (stereo not drawn): the cytotoxicity at 10 µM was -0.0422%.
The figure for `CCc1noc(CNc2ccc(F)cc2OCC2CC2)n1` is -7.21%; for `c1ccc(CNc2ncc(CN3CCCN4CCC[C@H]4C3)cn2)cc1` it is -9.53%.
With `COCCC(=O)N1CCCC(CCC(=O)NCc2ccccc2F)C1` (stereo not drawn), the cytotoxicity at 10 µM is 11%.
Consider `CN(C)C(=O)c1cccc(Nc2cnn(C)c2)c1`, for which the cytotoxicity at 10 µM is 5.42%.
`COCC1CN(C(=O)CNC(C)=O)Cc2ncnn2C1` (stereo not drawn): the cytotoxicity at 10 µM is -12.4%.
With `CC(=O)N(C)Cc1ccccc1NCc1c(C)noc1C`, the cytotoxicity at 10 µM turned out to be 5.76%.
In the case of `CCC(CO)NCc1ccc(-c2ccccc2)o1` (stereo not drawn), the cytotoxicity at 10 µM was 4.42%.
Consider `CCOCC1CN(Cc2cnn(C)c2)Cc2ncn(C)c21` (stereo not drawn), for which the cytotoxicity at 10 µM is -79.2%.
The figure for `O=C1[C@H]2CCCC[C@H]2C(=O)N1c1cnn(Cc2cccc(F)c2)c1` is -5.24%; for `Cc1c(C(=O)N2CCS(=O)(=O)CC2)nnn1-c1ccc2ncccc2c1` it is -5.82%; for `Cc1ccc(Cl)cc1N1CCC(CNC(=O)CCn2ccnn2)C1` (stereo not drawn) it is -5.72%.
For the compound `Cc1ccccc1OCC1CCCN(c2cc(N)nc(N)n2)C1` (stereo not drawn), the cytotoxicity at 10 µM was found to be 29%.
Turning to `O=C(c1ccc(-n2ccnc2)nn1)N1CCCC1CCc1ccccc1` (stereo not drawn), the cytotoxicity at 10 µM turned out to be 8.57%.
In the case of `CN1CC(=O)N(c2cccnc2)CC12CCN(C(=O)C1CCCCC1)C2` (stereo not drawn), the cytotoxicity at 10 µM is 1.55%.
As for `Cc1nc(CCCNC(=O)Nc2ccc(F)cc2F)n[nH]1`, the cytotoxicity at 10 µM was -2.9%.
On to `O=C(c1csc(I)c1)N1CCc2c(ncn2C2CC2)C1`, for which the cytotoxicity at 10 µM amounted to 7.21%.
The figure for `CCn1ccnc1CN1CCN(C(C)C)CC1C` (stereo not drawn) is -6.58%; for `CNC(=O)c1cccc(NCC(=O)Nc2cc(C)nn2C)c1C` it is -1.49%; for `CC(C)CNC(=O)c1ccc(NC(=O)NC(C)(C)CO)cc1Cl` it is 6.27%.
For `CN(C)CCCNc1ncnc2cccc(F)c12`, the cytotoxicity at 10 µM was determined as 9.66%.
Regarding `Cc1nc(CN2CCOC(c3nc(C(C)C)n[nH]3)C2)oc1C` (stereo not drawn), the cytotoxicity at 10 µM was -7.98%.
Next, `COCC(C)(C#N)NC(=O)c1cn(-c2cccc(Cl)c2F)nn1` (stereo not drawn): 0.472%; `CCN(CC)c1ncc(CNCC2CCCn3ccnc32)s1` (stereo not drawn): -29.9%; `Cc1cnc(NS(=O)(=O)c2ccccc2)s1`: -2.56%.
In the case of `CCC(CO)NCc1ccc(-c2ccccc2F)o1` (stereo not drawn), the cytotoxicity at 10 µM is -2.49%.
Turning to `CN1CCN(C(=O)c2cnc3c(cnn3C3CCCC3)c2)CC1`, the cytotoxicity at 10 µM is -14.6%.
For `CN1C(=O)CC(c2ccccc2)C12CCN(c1ncccn1)CC2` (stereo not drawn), the cytotoxicity at 10 µM is -99.4%.
Take `N#CCSCCCN1CCN(C(=O)c2ccc(Cl)cc2)CC1`: the cytotoxicity at 10 µM was -10.3%.
Consider `CCN(c1ccsc1C(=O)N1CCC(C)CC1)S(=O)(=O)c1ccccc1`, for which the cytotoxicity at 10 µM came to 14.7%.
The figure for `COc1ccc(-c2nccn2CCN2CCCCC2)c(OC)c1OC` is 4.74%; for `CCOC(=O)CNC(=O)c1cc2n(n1)CCCO2` it is 1.43%.
The figure for `CCS(=O)(=O)N1CCC2(CC1)COC(COc1cccnc1)C2` (stereo not drawn) is 10.6%.
Turning to `O=C(Cc1cccc(F)c1)NCCNCc1cccc(O)c1`, the cytotoxicity at 10 µM is -9.5%.
The figure for `Cc1ccc(CNC(C)(C)c2noc(C(C)(C)C)n2)o1` is -9.02%; for `Cc1ccc(CN2CC[C@@H](O)[C@@H]2Cc2cnn(C)c2)o1` it is -71%; for `CCCC(=O)N(C)CC(=O)Nc1ccc(Br)cn1` it is -15.5%.
Consider `CN(C)C(=O)C1CN(Cc2c[nH]cn2)CCN(C2CCOCC2)C1` (stereo not drawn), for which the cytotoxicity at 10 µM was -5.97%.
As for `O=C(Nc1cccs1)NC(CCCO)c1ccccc1` (stereo not drawn), the cytotoxicity at 10 µM came to 9.18%.
In the case of `CC(C)c1cc(NCC(O)CO)n2nccc2n1` (stereo not drawn), the cytotoxicity at 10 µM is -24.8%.
With `O=S(=O)(c1cccc(F)c1)N1CCCCC1c1ccn[nH]1` (stereo not drawn), the cytotoxicity at 10 µM amounted to 0.692%.
Consider `COc1ccc(F)cc1S(=O)(=O)NCC(O)c1sccc1C` (stereo not drawn), for which the cytotoxicity at 10 µM was -0.269%.
Consider `CO[C@H]1CN(C(=O)c2ccc[nH]2)[C@@H]2COC[C@H]12`, for which the cytotoxicity at 10 µM was -6.04%.
Regarding `Cc1cc(CN2CCOC(CN(C)C)C2)no1` (stereo not drawn), the cytotoxicity at 10 µM is -0.759%.
On to `COc1cccc(CN2C[C@@H]3COC[C@]3(CNC(=O)C3CC3)C2)c1`, for which the cytotoxicity at 10 µM is -99%.
Regarding `O=C(COCc1ccccc1)NCc1ccc(O)c(F)c1`, the cytotoxicity at 10 µM turned out to be 1.05%.
For the compound `CCC1=N[C@@]2(CC[C@@H]3CN(C(=O)Nc4ccc(F)cc4)C[C@@H]32)C(=O)N1`, the cytotoxicity at 10 µM was -24%.
Regarding `O=S(=O)(CCN1CCCC1Cn1cncn1)c1ccccc1` (stereo not drawn), the cytotoxicity at 10 µM is -21%.
For `COc1ccc(CCN)cc1-c1ccc(C(N)=O)cc1`, the cytotoxicity at 10 µM amounted to 3.23%.
In the case of `Cc1ccc(-n2nc(C)c3c2NC(=O)CC3c2cnc(N)s2)cc1` (stereo not drawn), the cytotoxicity at 10 µM was 5.56%.
As to `CC(=O)N1CC(C)CN(C(=O)c2cscn2)c2ccccc21` (stereo not drawn), the cytotoxicity at 10 µM turned out to be 1.98%.
Take `O=C(c1cccnc1)N1C[C@@H]2OCC(=O)N(Cc3cccnc3)[C@@H]2C1`: the cytotoxicity at 10 µM was 2.08%.
Next, `c1cncc(-n2cnnc2CCCN2CCOCC2)c1`: 1.5%; `O=C(Nc1cccc(N2CCN(CC3CC3)CC2)c1)C1CCOC1` (stereo not drawn): 1.68%; `CCn1ccnc1CN1CCCN(C(=O)c2ccc(C#N)cc2)CC1`: -6.96%.
Turning to `Cc1cnc(C(=O)N2CCc3c(nc(-c4ccncc4)[nH]c3=O)C2)cn1`, the cytotoxicity at 10 µM came out at 8.62%.
Turning to `Cc1nc(CN2CCCC(Nc3ncnc4ccccc34)C2)no1` (stereo not drawn), the cytotoxicity at 10 µM amounted to 50%.
For the compound `Cc1ccc(Oc2ncccc2C(=O)O)c(C)c1`, the cytotoxicity at 10 µM came out at 2.4%.
Regarding `COc1ccc(OCCCN(C)C(=O)C2CCCN2C(N)=O)cc1` (stereo not drawn), the cytotoxicity at 10 µM is 1.7%.
As to `Cc1c(F)cc(C(=O)O)cc1S(=O)(=O)Nc1cccc(C(F)F)c1`, the cytotoxicity at 10 µM was -1.35%.
With `O=C(c1c2c(N3CCOCC3)ncnc2n2ccccc12)N1CCCC1`, the cytotoxicity at 10 µM was -1.52%.
Next, `CCC(=O)N1CCN(c2ncnc3c(C)nn(C)c23)CC1`: -1.43%; `Cn1c(=O)n(C)c2nc(Cl)c(CC(=O)c3ccc(F)cc3)n2c1=O`: 6.28%; `COCCOc1ncccc1C(=O)N1CCCn2ncnc21`: -2.98%.
With `CN1CCCCC1c1ncc2c(n1)CCN(Cc1ccc(Cl)c(F)c1)C2` (stereo not drawn), the cytotoxicity at 10 µM is -27.7%.
Next, `O=C(NCC1CC1)C1CSCN1S(=O)(=O)c1ccccc1` (stereo not drawn): -4.43%; `COc1ccc(CN(C)C(=O)Cc2c(C)nn(C)c2C)cc1F`: 17%.
The figure for `Cc1cccc(CN2C(=O)CC[C@@H]3[C@H]2CCN3CC2CCOCC2)n1` is 5.89%.
Consider `CNC(=O)Cc1noc(Cc2ccc3c(c2)CCCC3)n1`, for which the cytotoxicity at 10 µM is -14.1%.
Next, `CCn1cnnc1CNC(=O)N1CCOC(c2ccc(Cl)cc2)C1` (stereo not drawn): 4.13%; `CNS(=O)(=O)CC1CCCN1C(=O)c1ccc(C)c(C)c1` (stereo not drawn): -6.93%.
